In test [1] the target is T1, Prostaglandin D2 receptor 2 (Homo sapiens, UniProt Q9Y5Y4).
T1 sequence (Q9Y5Y4 whole entry): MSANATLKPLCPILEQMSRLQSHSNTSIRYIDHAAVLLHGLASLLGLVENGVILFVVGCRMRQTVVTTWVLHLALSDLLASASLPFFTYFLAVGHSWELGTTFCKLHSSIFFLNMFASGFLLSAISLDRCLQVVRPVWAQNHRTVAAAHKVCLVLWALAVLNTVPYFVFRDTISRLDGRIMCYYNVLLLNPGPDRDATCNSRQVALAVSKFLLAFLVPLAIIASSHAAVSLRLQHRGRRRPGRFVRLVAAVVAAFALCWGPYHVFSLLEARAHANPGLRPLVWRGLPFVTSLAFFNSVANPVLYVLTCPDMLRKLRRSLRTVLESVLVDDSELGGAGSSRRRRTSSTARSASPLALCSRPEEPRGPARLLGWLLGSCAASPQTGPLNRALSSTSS
The test can be described thus: Displacement of [3H]PGD2 from human CRTH2 receptor expressed in CHO cell membrane after 120 mins by scintillation counting. Format: cell membranes. The method in brief:
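Ki derived from the displacement IC50 by the Cheng–Prusoff relationship, using the KD and radioligand concentration supplied by the analyser. Values are geometric means of three or more independent determinations.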
In general terms: Displacement assays read how much labelled ligand stays bound in the presence of the test substance.

Test [2] deals with T2, Prostaglandin D2 receptor 2 (Homo sapiens) (UniProt Q9Y5Y4).
T2 sequence (whole entry): T1 sequence (Q9Y5Y4 whole entry)
The test can be described thus: Displacement of [3H]PGD2 from human CRTH2 receptor expressed in CHO cell membrane at 2.8 uM after 120 mins by scintillation counting. Type of test: cell membranes.

Each structure is given as a SMILES string.

As for `CCc1nn(Cc2ccc3ccccc3c2)c(CC)c1CC(=O)O`, the Ki in test [1] is 0.574 µM. In addition, the inhibition in test [2] is greater than 40%.
The matching figures for `O=C(O)COc1ccccc1COc1ccc(Cl)cc1-c1ccno1`: 0.247 µM and greater than 40%.
`CCCNC(=O)c1ccccc1OCc1cccc(C)c1OCC(=O)O` had a Ki in test [1] of 0.333 µM. Further, in test [2], the inhibition was greater than 40%.
The matching figures for `CCc1nn(CC(=O)O)c(CC)c1Cc1ccc2ccccc2c1`: 0.631 µM and greater than 40%.
The matching figures for `O=C(O)Cn1cnc2c1CCN(C(=O)c1csc(-c3ccccc3)n1)C2`: 0.752 µM and greater than 40%.
`O=C(O)COc1ccccc1COc1ccc(F)cc1C1CC1` showed a Ki in test [1] of 0.591 µM. Further, the inhibition in test [2] is greater than 40%.
For the compound `Cc1ccc2cccc(OCc3ccccc3OCC(=O)O)c2n1`, affinity in test [1] was put at a Ki of 0.492 µM. In test [2], the inhibition is greater than 40%.
The matching figures for `Cc1ccc(Cl)cc1OCc1ccccc1OCC(=O)O`: 0.52 µM and greater than 40%.
The matching figures for `CCc1nn(Cc2cc(Cl)ccc2Cl)c(CC)c1CC(=O)O`: 0.623 µM and greater than 40%.
The matching figures for `CCc1nn(Cc2cccc(Br)c2)c(CC)c1CC(=O)O`: 0.563 µM and greater than 40%.

For orientation: Ki means a measure of affinity in units of concentration, obtained from inhibition or displacement. What is called inhibition is how much of the control response was suppressed.
